Shown are actives, neighbours in structure and some others; about 1.6% of the full set was active somewhere.
CSN deneddyl inh: inhibitors of CSN-mediated cullin deneddylation, primary screen, biochemical, fluorescence polarization, uHTS; inhibition, % at 12.5 µM; Purified CSN, SCF-Nedd8-OG deneddylation; AID 651999, 2013; 360,000 tested, 0.38% active; COP9 signalosome complex subunit 5 (Homo sapiens), Q92905;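 active = pattern-corrected inhibition above about 35%, with an unprinted fluorescence ratio check between 0.5 and 1.5, limit read from the data, passing the limit was not always enough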;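 note: 0% = enzyme with substrate and 100% = substrate without enzyme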
Target sequence (Q92905 whole entry, looked up, one chain of several): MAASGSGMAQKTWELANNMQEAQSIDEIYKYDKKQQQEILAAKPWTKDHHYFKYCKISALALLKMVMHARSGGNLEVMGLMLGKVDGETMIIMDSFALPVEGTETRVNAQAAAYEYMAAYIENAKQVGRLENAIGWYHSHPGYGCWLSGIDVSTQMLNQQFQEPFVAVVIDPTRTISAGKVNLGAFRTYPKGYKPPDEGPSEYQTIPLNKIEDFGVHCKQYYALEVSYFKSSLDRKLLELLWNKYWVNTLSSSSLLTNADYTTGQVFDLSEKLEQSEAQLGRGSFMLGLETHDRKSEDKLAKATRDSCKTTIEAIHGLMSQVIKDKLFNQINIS
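Test system: purified human Csn5 enzyme expressed in HEK293T cells. Amount: 0.24 nM enzyme. Reagent: SCFSkp2-Nedd8OG substrate at 10 nM final. Schedule: 90 min incubation of compound, enzyme and substrate at room temperature. Detection: fluorescence polarization. Read-out: % inhibition of substrate cleavage by Csn5.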
Rpn11 block: Rpn11 (PSMD14) deubiquitinase inhibitors, primary screen, biochemical, fluorescence polarization, uHTS. human 26S proteasome, Ub4-pepOG fluorescence polarization; 20S core pre-blocked with epoxomicin. inhibition, % at 20 µM. 360,000 tested, 0.59% active;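 active = inhibition at 20 µM, scaled to each plate's controls, above about 33%, limit read from the data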
SENP1 inh: human SENP1 catalytic domain inhibitors, primary screen, biochemical, FRET, uHTS; inhibition, % at 10 µM; recombinant SENP1 catalytic domain, CyPet-SUMO1-YPet FRET cleavage; Sentrin-specific protease 1 (Homo sapiens), Q9P0U3; 360,000 tested, 0.21% active;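 active = inhibition at least 30% at 10 µM, raw YFP signal under a set limit, fluorescence ratio 0.5 to 1.5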;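 note: 0% = enzyme with DMSO and 100% = no enzyme wells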
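Material – human SENP1 catalytic domain · Input – SENP1 enzyme, 20 pM final · Compound dosing – single concentration of 10 µM compound, 0.5% DMSO final · Timing – enzyme reaction for 50 min at room temperature, dark · Measured by – FRET fluorescence in CFP and YFP emission channels · Control set – no-enzyme wells low, DMSO-plus-enzyme wells high control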
HNF4A DNA FP: change in binding of human HNF4A to DNA, primary screen, biochemical, fluorescence polarization, FITC-DNA. 1 h. 360,000 tested, 0.3% active. activity change, % at 10 µM. Hepatocyte nuclear factor 4-alpha (Homo sapiens), P41235; in the data active = activity change above about 30%, passing the limit was not always enough
TPT1 inhibitor: Candida albicans TPT1 enzyme inhibitors, primary screen, biochemical, fluorescence polarization; AID 1962, 2009; tRNA 2'-phosphotransferase TPT1 (Candida albicans SC5314); recombinant caTPT1, FP RNA substrate dephosphorylation; 300,000 tested, 0.81% active; inhibition, % at 5 µM;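 active = inhibition above the mean of all tested compounds plus 3 SD, set per screening campaign, cut at about 24% in these data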;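 note: plate controls were DMSO alone for no effect and ferristatin control at 100 nM for full effect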
Rpn11 confirm: Rpn11 (PSMD14) deubiquitinase inhibitors, confirmation, biochemical, fluorescence polarization, single concentration. inhibition, % at 20 µM. purified human 26S proteasome, Ub4-pepOG fluorescence polarization; proteasome pretreated with epoxomicin. AID 602318, 2012. shares compounds with Rpn11 block. 1,900 tested, 29% active
MMP-2 counter: MMP-2 enzyme inhibition, confirmation, counter-screen for RPN11 inhibitor project, biochemical, fluorescence, single concentration; inhibition, % at 20 µM; shares compounds with Rpn11 block; AID 602330, 2012; recombinant MMP-2, FRET peptide cleavage fluorescence; 1,900 tested, 4% active;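 note: human MMP-2 activated beforehand with APMA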
Thrombin FP: bovine thrombin protease inhibition, confirmation, counter-screen for Rpn11 inhibitor project, biochemical, fluorescence polarization, single concentration; shares compounds with Rpn11 block; bovine thrombin cleavage of Ub4-pepOG; inhibition, % at 20 µM; 1,900 tested, 13% active; AID 602333, 2012;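 active = mean inhibition at least 40% at 20 µM, or signal 3 deviations below plate average, so some actives read negative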;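 note: plate controls were thrombin with DMSO for no effect and buffer wells lacking thrombin for full effect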
SENP1 inh conf: human SENP1 catalytic domain inhibitors, confirmation, biochemical, FRET endpoint, single concentration | shares compounds with SENP1 inh | recombinant SENP1, CyPet-SUMO1-YPet FRET cleavage | inhibition, % at 10 µM | 520 tested, 34% active | AID 651678, 2012; in the data active = inhibition mostly above about 35%, no sharp cut-off; inactive = mostly below about 32%;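 note: 0% = enzyme with DMSO and 100% = no enzyme control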
SENP1 kin conf: human SENP1 catalytic domain inhibitors, confirmation, biochemical, kinetic FRET, single concentration | shares compounds with SENP1 inh | recombinant SENP1, CyPet-SUMO1-YPet FRET kinetic cleavage | inhibition, % at 10 µM | 520 tested, 26% active | AID 651690, 2012; in the data active = inhibition mostly above about 32%, no sharp cut-off; inactive = mostly below about 29%;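 note: 0% = DMSO with enzyme and 100% = no enzyme substrate only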
HNF4A confirm: change in HNF4A binding to DNA, retest, confirmation, biochemical, fluorescence polarization, FITC-DNA | shares compounds with HNF4A DNA FP | 1 h | activity change, % at 12.5 µM | 210 tested, 99% active | AID 1224897, 2016; call rule not given here
* marks the source's active call; other numbers are inactive results; nt = no result shown; + = active, no number. Cut-off read from the data, not from the text of the source, unless noted: active = inhibition above about 40%; inactive = the rest.

SMILES | CSN deneddyl inh | Rpn11 block | SENP1 inh | HNF4A DNA FP | TPT1 inhibitor | Rpn11 confirm | MMP-2 counter | Thrombin FP | HNF4A confirm | others
Cc1ccc(C2(C)NC(=O)N(CC(=O)c3ccc(Cl)s3)C2=O)cc1 (centres undefined) | -2 | 12 | 2 | 7 | 5 | nt | nt | nt | nt
Cc1ccc(/C=C2\SC(=S)N(CCC(=O)NNC(=O)c3ccccc3O)C2=O)cc1 | 1 | -6 | 4 | 2 | 0 | nt | nt | nt | nt
Cc1ccc(NC(=O)c2ccc(NCc3ccco3)c([N+](=O)[O-])c2)cc1Cl | 90 | nt | 37* | 47* | 9 | nt | nt | nt | 93* | SENP1 inh conf=24;SENP1 kin conf=17
Fc1cccc(Cc2c(-c3ccco3)nc3ccc(Cl)cn23)c1 | 15 | 20 | -3 | 11 | nt | nt | nt | nt | nt
Cc1cnc(C(=O)Nc2ccccc2-c2ccc(C)o2)cn1 | 1 | -10 | 40* | 0 | -18 | nt | nt | nt | nt | SENP1 inh conf=-12;SENP1 kin conf=-2
Cc1cc(-c2csc(NC(=O)c3cccc(S(=O)(=O)N(C)C)c3)n2)c(C)n1-c1ccccc1 | 12 | 37* | 25 | 17 | 23 | 9 | 21 | -6 | nt
C=CCOc1c(Br)cc(/C=C2/NC(=S)N(C(C)=O)C2=O)cc1OC | 2 | 16 | 55* | 3 | 1 | nt | nt | nt | nt | SENP1 inh conf=40*;SENP1 kin conf=57*
O=C(COC(=O)c1ccncc1)Nc1cc(Cl)c(Cl)cc1Cl | nt | nt | nt | nt | 0 | nt | nt | nt | nt
Cc1cccc(/C=C/C(=O)c2cc(Br)ccc(=O)c2O)c1 | 25 | 14 | 7 | 2 | 21 | nt | nt | nt | nt
O=S(=O)(/C=C/C=C/S(=O)(=O)c1ccccc1)c1ccccc1 | 3 | 0 | -1 | 2 | nt | nt | nt | nt | nt
Cc1c(C(=O)N2CCCC2)c(S(=O)(=O)Nc2cccc(Br)c2)c(C)n1C | -1 | 2 | 3 | 0 | 2 | nt | nt | nt | nt
C/C(=N\NC(=O)c1ccccc1F)c1ccc2c(c1)Nc1ccccc1S2 | 0 | 7 | 35* | 13 | 4 | nt | nt | nt | nt | SENP1 inh conf=60*;SENP1 kin conf=39*
CCN(CC)CCNC(=O)CNC(=O)c1nn(-c2ccc(OC)cc2OC)c(=O)c2ccccc12 | 2 | 2 | 1 | 3 | -3 | nt | nt | nt | nt
NC(=S)c1cc2cc(Br)ccc2oc1=O | -7 | 0 | 45* | 1 | -4 | nt | nt | nt | nt | SENP1 inh conf=67*;SENP1 kin conf=51*
CSc1ccc(C(=O)/C=C/c2ccc(N)cc2)cc1 | -9 | 18 | -1 | 2 | 1 | nt | nt | nt | nt
